Compound activity deposited in PubChem BioAssay by several laboratories.
Most compounds without a hit are left out; they make up all but 2.4% or so of the library.
SR-BI DiI inh: inhibitors of SR-BI mediated HDL lipid uptake, primary screen, ldlA[mSR-BI] cells, fluorescence, single point | Scavenger receptor class B member 1 (Mus musculus), Q61009 | ldlA[mSR-BI] CHO cells, DiI-HDL uptake fluorescence, 3 h | inhibition, % at 12.5 µM | 0.96% of 320,000 active;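 active = mean replicate inhibition of at least 70% and a set share of replicates each scoring 70 or more; inconclusive = meets just one of the two criteria; inactive = fails both criteria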;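 note: 0% = median of neutral control wells and 100% = median of positive control wells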
Target sequence (Q61009 whole entry, looked up): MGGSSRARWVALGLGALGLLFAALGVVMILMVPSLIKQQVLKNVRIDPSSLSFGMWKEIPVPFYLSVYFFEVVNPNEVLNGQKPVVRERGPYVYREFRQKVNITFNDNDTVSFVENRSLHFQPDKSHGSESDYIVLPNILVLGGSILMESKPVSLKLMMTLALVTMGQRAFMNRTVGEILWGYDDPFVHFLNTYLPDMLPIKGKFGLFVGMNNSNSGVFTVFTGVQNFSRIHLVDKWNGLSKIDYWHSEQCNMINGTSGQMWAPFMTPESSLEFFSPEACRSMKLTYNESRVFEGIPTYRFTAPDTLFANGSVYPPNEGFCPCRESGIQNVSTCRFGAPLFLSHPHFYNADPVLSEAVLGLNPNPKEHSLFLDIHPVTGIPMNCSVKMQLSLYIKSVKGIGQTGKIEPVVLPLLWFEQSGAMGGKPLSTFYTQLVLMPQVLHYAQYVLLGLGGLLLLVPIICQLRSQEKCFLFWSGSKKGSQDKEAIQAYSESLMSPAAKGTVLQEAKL
Calb FLC: C. albicans growth inhibition with fluconazole, primary screen, CaCi-2 strain, Alamar Blue fluorescence; C. albicans CaCi-2 + fluconazole, 48 h; growth inhibition, % (concentration not given with the values); 0.57% of 300,000 active; AID 1979, 2009;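 active = growth inhibition above about 58% in most replicates, limit read from the data, passing the limit was not always enough; inconclusive = exactly half the replicates above a set limit; inactive = most replicates below a set limit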;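 note: all wells also contain fluconazole at 8 µg/ml as a sub-toxic cotreatment; 0% = median of DMSO wells and 100% = median of geldanamycin control wells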
MIN6 prolif-1: inducers of MIN6 beta-cell proliferation, primary screen, ATP luminescence, uHTS; MIN6 cells proliferation, ATPlite luminescence, 48 h; cells starved in 0.2% serum; 100% = growth in 10% serum; proliferation, % at 10 µM; 0.29% of 330,000 active; AID 2380, 2010;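 active = compounds whose signal lies at least 3.5 SD above the mean of all wells on their plate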;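 note: 0% = DMSO-treated cells in low-serum medium and 100% = 10% serum control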
Insulin prom up: insulin promoter activators in MIN6 cells, imaging, high-content screening, mouse beta cells; z-score at 5 µM; 0.3% of 190,000 active; MIN6 insulin promoter-GFP reporter; stronger effect = higher value;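 active = z-score above 3 at 5 µM with at least 500 cells counted in the well; inconclusive = wells under 500 cells, flagged as cytotoxic or low count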
m5-HT2A agonist: mouse Htr2a agonists via beta-arrestin recruitment, primary screen, cell-based, luminescence. CHO-K1 mHTR2A beta-arrestin complementation; percent of 30 µM serotonin response. 5-hydroxytryptamine receptor 2A (Mus musculus), P35363. AID 624169, 2012. 0.66% of 360,000 active. activation, % at 7.6 µM;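 active = activation above a run cutoff, the mean activation of all tested compounds plus 3 SD, cut at about 14% in these data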;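 note: 0% = plate median of compound wells and 100% = 30 µM serotonin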
SR-BI DiI-HDL act: activators of SR-BI mediated DiI-HDL uptake, primary screen, ldlA[mSR-BI] CHO cells, DiI fluorescence. 3 h; 100 = double the neutral-control signal. activation, % at 12.5 µM. 0.096% of 320,000 active. AID 504775, 2011;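 active = mean replicate activation of at least 60% and every replicate at or above 60%; inconclusive = mean or all-replicate condition met, but not both; inactive = mean below 60% and not all replicates reaching 60%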;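 note: 0% = median plate neutral-control signal and 100% = twice that signal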
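Material: SR-BI-overexpressing, LDLR-lacking CHO cells | Dosing: Single compound concentration, delivered by pin transfer | Probe or stimulus: Labelled HDL, 10 µg/mL | Signal: Bottom-read cell fluorescence after medium removal, ex 550/em 595 nm | Schedule: 3 h, 37 °C | Evaluation: HDL uptake via cellular fluorescence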
MIN6 prolif-2: inducers of beta-cell proliferation in MIN6, confirmation, MIN6 cells, mouse; shares compounds with MIN6 prolif-1; ATPlite luminescence, 48 h; cells kept in 0.2% serum; scaled between 0.2% and 10% serum; proliferation increase, % at 50 µM; 920 tested, under 10 active;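 active = proliferation increase above 40% at any of the four tested concentrations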
Active calls of the source: *; u = inconclusive; x = no result shown.

SMILES | SR-BI DiI inh | Calb FLC | MIN6 prolif-1 | Insulin prom up | m5-HT2A agonist | SR-BI DiI-HDL act | MIN6 prolif-2
O=C(NCc1ccco1)C1CC(=O)N(c2ccc(O)cc2)C1 (stereo not given) | -35.5 | -15.2 | 4.7* | -0.02 | 1.7 | 35.5 | -1.0
CCOC(=O)C1CSc2[nH]c(=O)sc2C1c1ccccc1 (stereo not given) | 3.1 | 0.0 | 11.7* | -1.67 | -4.7 | -3.1 | -3.9
O=C(NCc1cccs1)C1CCN(S(=O)(=O)c2cccs2)CC1 | -4.0 | 29.9 | -1.8 | x | 1.8 | 4.0 | x
Cc1nc(CCNS(=O)(=O)c2cccnc2)cs1 | -11.4 | 2.0 | -1.8 | x | 2.3 | 11.4 | x
OC(c1ccc(Cl)cc1)c1nccc2ccccc12 (stereo not given) | -29.6 | -27.3 | 5.5* | x | -2.9 | 29.6 | -5.9
COc1ccc(/C=N\NC(=O)CNC(=O)C2COc3ccccc3O2)cc1[N+](=O)[O-] (stereo not given) | -0.5 | 1.0 | 13.6* | x | -0.8 | 0.5 | -1.1
COc1ccc(NC(=O)CS(=O)c2ccc(F)cc2)cc1 (stereo not given) | -15.2 | -2.2 | 12.4* | x | 1.5 | 15.2 | -1.3
CCOC(=O)C(=CNc1ccccc1N1CCOCC1)C(=O)OCC | 21.3 | -10.0 | 6.0* | -0.01 | 6.2 | -21.3 | 3.5
O=C(NC(=S)Nn1cnc2c(cnn2-c2ccccc2)c1=O)c1ccc(Oc2ccccc2)cc1 | 3.1 | -10.0 | -5.3 | -0.04 | -2.1 | -3.1 | x
Cc1[nH]n(-c2nc(-c3ccccc3)cc(=O)[nH]2)c(=O)c1CCO | -2.6 | -1.4 | 9.6* | -0.49 | 4.0 | 2.6 | -0.2
O=C(Nc1cccc(Cl)c1)Nc1ccnc(-c2cccnc2)n1 | 45.6 | 7.4 | 11.1* | -1.6 | -3.6 | -45.6 | 5.3
CC1CC(C)CN(S(=O)(=O)CCNC(=O)c2ccc3c(c2)OCO3)C1 (stereo not given) | 3.4 | -10.0 | -0.1 | x | 2.6 | -3.4 | x
O=C(c1ccco1)N1CCCC(c2nc3c(nnn3Cc3c(Cl)cccc3Cl)c(=O)[nH]2)C1 (stereo not given) | x | 9.8 | 8.4* | x | -3.0 | x | -5.8
Cc1csc(=O)n1CC(=O)OCc1nnc(-c2ccc(Cl)cc2)o1 | -4.2 | x | -4.2 | x | 6.8 | 4.2 | x
CCOC(=O)CSc1nc2ccccc2c(=O)n1C1CCCC1 | 11.2 | 3.9 | 5.3* | -0.21 | -1.6 | -11.2 | -6.5
O=[N+]([O-])c1ccc(N2CCCC2)cc1NC1CC1 | 25.9 | -13.7 | 11.3* | 0.66 | 0.6 | -25.9 | -1.9
COC(=O)[C@H](CCSC)NC(=O)NCc1ccc(S(N)(=O)=O)cc1 | -16.7 | 0.9 | 8.2* | -0.93 | 2.5 | 16.7 | -2.9
C=CCCC(=O)N1C[C@H]2CON(C)[C@H]2C[C@H]1c1ccc(Br)cc1 | x | x | x | x | 2.0 | x | x
S=C1NCCc2ccccc2C1c1ccccc1Cl (stereo not given) | -10.8 | -4.3 | 5.3* | x | -3.7 | 10.8 | -6.4
O=C(N/N=C/c1ccncc1)c1cccc(NC(=O)c2ccc(Cl)cc2)c1 | 62.4 | -6.8 | 2.8 | 0.51 | -2.5 | -62.4 | x
COc1ccc(Nc2ncnc3c2cnn3-c2ccccc2)cc1OC | 20.8 | 0.7 | 1.4 | 1.52 | 0.3 | -20.8 | x
COc1ccc(CCn2c(=N)c(S(=O)(=O)c3ccc(C)cc3)cc3c(=O)n4ccccc4nc32)cc1 | -0.6 | 4.8 | 13.3* | x | -4.6 | 0.6 | -2.7
CCOc1ncccc1C(=O)OC(C)C(=O)Nc1ccc(Cl)cn1 (stereo not given) | 3.0 | x | 13.5* | x | 2.6 | -3.0 | -0.7
CCCNC(=O)c1ccc(N2CCC3(CC2)CC(c2cccc(Br)c2)=NO3)c([N+](=O)[O-])c1 | 61.7 | -11.1 | -5.5 | x | 3.6 | -61.7 | x
CC(=NCc1ccco1)c1c(C)[nH]n(-c2nc3ccccc3s2)c1=O | 18.6 | 13.2 | -3.8 | 0.42 | 5.8 | -18.6 | x
CN(CCc1ccccc1)C(=O)c1cccc(NC(=O)Cc2cccc(NC(=O)C3CCN(C(=O)c4ccccc4)CC3)c2)c1 | 17.8 | x | x | x | -5.0 | -17.8 | x
